Hits are enriched below; roughly 0.95% of the tested compounds scored in any of these assays.
Diaph inh CS: diaphorase inhibition or chemical oxidation counter-screen. inhibition, % at 20 µM. 0.69% of 190,000 active. diaphorase resazurin-to-resorufin fluorescence, NADH, 16 min; bacterial (C. kluyveri) enzyme, not human;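 active means primary screen inhibition at 20 µM above a set limit, cut at about 50% in these data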
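Test system: bacterial diaphorase enzyme (C. kluyveri); Quantity: 0.14 U/mL diaphorase, enzyme working solution; Times: reaction incubation of 16 min at room temperature; Measured by: fluorescence of resorufin formed from resazurin, Ex 544/Em 590 nm; Benchmarks: positive control minus NADH, DMSO neutral control.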
UBC9 SUMO inh: blocks human SUMOylation mediated by UBC9. P63279. HTRF SUMOylation assay, SAE1/SAE2 + UBC9, in vitro. inhibition, % at 35 µM. 0.36% of 290,000 active; in the data active means inhibition above about 50%, passing the limit was not always enough
Target sequence (P63279 whole entry, looked up): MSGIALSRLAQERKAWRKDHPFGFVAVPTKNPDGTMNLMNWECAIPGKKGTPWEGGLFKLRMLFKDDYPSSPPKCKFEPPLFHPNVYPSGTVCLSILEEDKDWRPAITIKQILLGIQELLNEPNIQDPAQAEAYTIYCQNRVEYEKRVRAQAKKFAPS
p97 inhibitor: human p97 ATPase inhibition; P55072; recombinant p97 ATPase, Kinase-Glo ATP luminescence, 3 h; inhibition, % at 8 µM; 0.42% of 220,000 active; in the data active means inhibition above about 15%
HKDC1 inhibitor: inhibitors of human hexokinase HKDC1; Q2TB90; recombinant HKDC1, G6PDH/diaphorase resazurin coupled fluorescence; inhibition, % at 20 µM; 0.16% of 340,000 active; AID 493160;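 active means inhibition above about 35% when tested at 20 µM, limit read from the data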
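Test system: recombinant HKDC1 (HK5) hexokinase enzyme, produced in-house; Amount: enzyme 5 µg/mL final; Buffer or medium: Tris pH 8.0 buffer with MgCl2, Tween-20, BSA, BME; Reagent: glucose and ATP substrates; Doses: 20 µM test compound, 1% DMSO; Incubation: 90 min reaction incubation at room temperature, dark; Detection: resorufin fluorescence at 613 nm.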
G6PDH counter: inhibits Leuconostoc G6PDH, flagging false hits in G6PDH-based assays; Purified L. mesenteroides G6PDH, diaphorase/resazurin coupled fluorescence, 45 min; 0.12% of 200,000 active; inhibition, % at 5 µM; in the data active means inhibition above about 50%
HKDC1 act conf: HKDC1 (human) activation, single-dose confirmed; shares compounds with HKDC1 inhibitor; inhibition, % at 20 µM; recombinant HKDC1, G6PDH/diaphorase resazurin fluorescence; stronger effect = lower value; 14% of 740 active;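 active means inhibition at or below a set negative limit, negative inhibition meaning the enzyme was activated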
A number is an active result; n = inactive; x = no result shown.

SMILES	Diaph inh CS	UBC9 SUMO inh	p97 inhibitor	HKDC1 inhibitor	G6PDH counter	HKDC1 act conf
Cn1c(=O)c2ncn(CC(=O)O)c2n(C)c1=O	x	n	n	n	x	x
N=c1c(C(=O)NCc2ccco2)cc2c(=O)n3ccccc3nc2n1Cc1ccccc1	n	n	n	n	n	x
CCc1cccc(NC(=O)CN(c2ccc(C)cc2)S(=O)(=O)c2c(C)noc2C)c1	x	n	x	n	x	x
CCn1c2ccccc2c2nnc(SCc3ccc(C(=O)OC)o3)nc21	n	n	n	n	n	n
O=C(O)c1ccc(N=Cc2c(O)ccc3ccccc23)cc1	x	n	x	n	x	n
CCC(=O)Nc1ccc(C(=O)CN2C(=O)NC3(CCOc4ccccc43)C2=O)cc1 (centres undefined)	x	x	x	n	x	x
CCC(c1ccc(O)c(O)c1)C(CC)c1ccc(O)c(O)c1 (centres undefined)	x	x	x	n	x	x
Cc1cc(C(C)(C)C)c(O)c(C(C)(C)C)c1	n	n	n	n	n	x
O=[N+]([O-])c1ccc(-c2csc(N/N=C/c3cccnc3)n2)cc1	n	n	n	36	n	n
O=C1/C(=C\c2ccc(Cl)c(Cl)c2)CN(C(=O)CCN2CCOCC2)C/C1=C/c1ccc(Cl)c(Cl)c1	x	x	x	61	x	n
Cc1cccc(NC(=O)COC(=O)C2COc3ccccc3O2)c1C (centres undefined)	x	x	x	n	x	x
CC(C)(C)c1ccc(-c2n[nH]c(=S)n2/N=C/c2ccncc2)cc1	n	n	n	n	n	x
O=C1C(Cl)=C(N2CCCCC2)C(=O)C(Cl)=C1c1cnc(N2CCCCC2)s1	62	59	n	70	n	n
NC(=O)CC(NC(=O)Cc1ccc(Br)cc1)c1ccc(N2CCN(c3ccc(F)cc3)CC2)c([N+](=O)[O-])c1 (centres undefined)	x	n	x	n	x	x
O=S(=O)(/N=C/c1c(O)ccc2ccccc12)c1ccccc1	x	n	x	44	x	n
FC(F)(F)c1ccccc1NC(=S)NN=C1CCCCCC1	n	n	n	n	n	n
CCOC(=O)c1ccc(NC2=CC(=O)C(=O)c3ccccc32)cc1	n	n	n	n	n	n
Cc1ccc(-n2cnc3c(=O)[nH]cnc32)cc1	x	x	x	n	x	x
NC(CSC1(c2cccc3ccccc23)c2ccccc2-c2ccccc21)C(=O)O (centres undefined)	x	x	x	n	x	x
O=C(O)c1cccc(-c2ccc(/C=c3/sc4nc5ccccc5n4c3=O)o2)c1	x	84	n	48	x	n
COCC(=O)N1CCC(Oc2ccc(C(=O)NC3Cc4ccccc4C3)cc2)CC1	x	n	x	n	x	x
CC(=NNC(=O)c1ccncc1)c1ccc(O)cc1O	x	x	x	n	x	n
O=C(CSS(=O)(=O)O)N1CCN(C(=O)c2ccoc2)CC1	x	n	x	n	x	x
C/C(=N\NC(=O)c1cc(-c2cccnc2)nc2ccccc12)c1ccc(O)cc1O	n	n	n	n	n	n
CCOCCCn1c(=S)[nH]c2cc(C(=O)NCCc3ccc(OC)c(OC)c3)ccc2c1=O	x	n	x	n	x	x
SMILES	Diaph inh CS	UBC9 SUMO inh	p97 inhibitor	HKDC1 inhibitor	G6PDH counter	HKDC1 act conf
O=C(CSc1nnc(-c2cccc(Br)c2)o1)N1CCNC1=O	x	x	x	n	x	x
COc1cccc(CC(Cc2nc3ccccc3[nH]2)c2nc3ccccc3[nH]2)c1 (centres undefined)	n	n	n	50	n	n
CN(Cc1ccccc1)C(=O)COc1cc(Cl)ccc1Cl	x	n	x	n	x	x
Oc1ccc(Cl)cc1C=Nc1ccccc1Br	n	n	n	n	n	x
CN(C(=O)COc1ccc(S(=O)(=O)N2CCOCC2)cc1[N+](=O)[O-])C1CCS(=O)(=O)C1 (centres undefined)	x	n	n	n	x	x
O=C(C=CC(=O)OC1CCCCC1)OC1CCCCC1	x	x	x	n	x	x
O=C(CNC(=O)N1CC(=O)Nc2ccccc21)Nc1nccs1	x	n	x	n	x	x
CC(C)N(C(=O)[C@H]1C[C@H](CC(=O)NCCC2=CCCCC2)C(=O)N2CCc3c([nH]c4cc(-c5ccco5)ccc34)[C@]12C)C(C)C	x	x	x	n	x	x
CC12CCC(C(=O)N/N=C/c3ccc(O)cc3O)(OC1=O)C2(C)C (centres undefined)	x	n	n	n	x	-35
Cc1cc(SCC(=O)N/N=C/c2ccc(O)c(O)c2O)c(C)cc1Br	n	n	n	45	n	n
COc1cc(/C=C(\C#N)c2nc3ccc(C)cc3[nH]2)c([N+](=O)[O-])cc1OC	n	n	n	n	n	x
C=CC(=O)N1C/C(=C/c2ccc(F)cc2)C(=O)/C(=C\c2ccc(F)cc2)C1	x	x	x	36	x	n
CN(C)c1ncc(C2=C(Cl)C(=O)C(N3CCCC3)=C(Cl)C2=O)s1	x	x	n	35	x	n
Cc1cc(C)n(CCC(=O)N/N=C/c2ccc(O)cc2O)n1	n	n	n	n	n	n
O=C1NC(=S)N/C1=C/c1cc2c(cc1[N+](=O)[O-])OCO2	x	n	x	n	x	-37
COc1cc(/C=C(\C#N)c2nc3ccc(C)cc3[nH]2)cc([N+](=O)[O-])c1O	98	n	n	41	n	n
COc1ccccc1/C=N/NC(=O)c1ccc2c(c1)OCO2	x	n	x	n	x	x
CC(OC(=O)CC1Sc2ccccc2NC1=O)C(=O)NC1CCCC1 (centres undefined)	x	n	x	n	x	x
Oc1ccc(Br)cc1-c1nc2cnccn2c1NC1CCCC1	n	n	n	n	n	x
O=[N+]([O-])c1ccc(Cl)c(/C=N/n2c(-c3cccnc3)n[nH]c2=S)c1	n	n	n	x	n	x
CC(=NNC(=S)Nc1cccc(Cl)c1)c1ccccn1	x	x	x	n	x	-63
C[C@@]12C(=O)Nc3cc(F)ccc3C(=O)N1[C@H]1c3ccccc3OC[C@@H]1[C@@H]2c1ccccc1	x	x	x	n	x	x
Cc1cc2cc(CCNC(=O)c3ccc(S(=O)(=O)N4CCCC4)cc3)c(=O)[nH]c2cc1C	x	n	x	41	x	n
NNC(=O)CNC(c1ccccc1)c1cc(Br)ccc1NC(=O)c1ccc(Br)cc1 (centres undefined)	n	n	n	n	n	x
Cc1ccc(NC(=O)CN2C(=O)S/C(=C\c3ccc(-c4cccc(C(=O)O)c4C)o3)C2=O)cc1C	110	x	n	n	n	n
SMILES	Diaph inh CS	UBC9 SUMO inh	p97 inhibitor	HKDC1 inhibitor	G6PDH counter	HKDC1 act conf
Cc1cc(C)c2c(C)[nH]nc2n1	x	n	n	n	x	x
C/C(=N\NC(=O)C12CCC(C)(C(=O)O1)C2(C)C)c1ccccc1O (centres undefined)	x	n	n	n	x	x
Cc1ccc2nc(N3C(=O)C(O)=C(C(=O)c4ccc(C)o4)C3c3ccco3)sc2c1 (centres undefined)	x	x	x	n	x	x
Cc1c(C)n(Cc2ccccc2)c2ncnc(Cl)c12	x	n	x	n	x	x
COC(=O)CCC(=O)Nc1sc(Cc2ccccc2)c(C)c1C(N)=O	x	n	n	n	n	n
Cc1cc(C)n(-c2ccc(NC(=O)C3CCN(Cc4cc(C)c(C)o4)CC3)cc2)n1	x	n	x	41	x	n
COc1ccccc1N(CCC#N)C(=O)COC(=O)CCC(=O)c1ccc(F)cc1	x	x	x	n	x	x
COc1ccc(NC(=O)c2cc3ccccc3cc2O)cc1	x	n	x	38	x	n
NC1=C(Br)C(=O)c2ncccc2C1=O	x	x	x	38	x	n
C/C(=N\NC(=O)C1(C)CC1(Br)Br)c1cccc(NC(=O)c2ccc(C)o2)c1 (centres undefined)	x	n	x	n	x	x
O=C(NNC(=O)c1cccc2ccccc12)c1cccc(Cl)c1	x	x	x	n	x	x
O=C(O)c1cccc2cccc(-c3c4ccc(=O)c(O)c-4oc4c(O)c(O)ccc34)c12	x	x	x	70	x	n
